In the library only some 1.8% were active in any assay of this set; here they are far more common.
LYP inh 2 – inhibitors of human LYP (PTPN22) phosphatase. Q9Y2R2. recombinant LYP catalytic domain, DiFMUP fluorescence. inhibition, % at 2 µM. 96,000 compounds, 0.21% hits. AID 640;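 active = inhibition at 2 µM at or above a set limit, the screen mean plus 3 SD, cut at about 24% in these data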;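 also: 0% = DMSO with enzyme and 100% = enzyme fully blocked by orthovanadate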
Target sequence (Q9Y2R2 whole entry, looked up, the tested form may be a part): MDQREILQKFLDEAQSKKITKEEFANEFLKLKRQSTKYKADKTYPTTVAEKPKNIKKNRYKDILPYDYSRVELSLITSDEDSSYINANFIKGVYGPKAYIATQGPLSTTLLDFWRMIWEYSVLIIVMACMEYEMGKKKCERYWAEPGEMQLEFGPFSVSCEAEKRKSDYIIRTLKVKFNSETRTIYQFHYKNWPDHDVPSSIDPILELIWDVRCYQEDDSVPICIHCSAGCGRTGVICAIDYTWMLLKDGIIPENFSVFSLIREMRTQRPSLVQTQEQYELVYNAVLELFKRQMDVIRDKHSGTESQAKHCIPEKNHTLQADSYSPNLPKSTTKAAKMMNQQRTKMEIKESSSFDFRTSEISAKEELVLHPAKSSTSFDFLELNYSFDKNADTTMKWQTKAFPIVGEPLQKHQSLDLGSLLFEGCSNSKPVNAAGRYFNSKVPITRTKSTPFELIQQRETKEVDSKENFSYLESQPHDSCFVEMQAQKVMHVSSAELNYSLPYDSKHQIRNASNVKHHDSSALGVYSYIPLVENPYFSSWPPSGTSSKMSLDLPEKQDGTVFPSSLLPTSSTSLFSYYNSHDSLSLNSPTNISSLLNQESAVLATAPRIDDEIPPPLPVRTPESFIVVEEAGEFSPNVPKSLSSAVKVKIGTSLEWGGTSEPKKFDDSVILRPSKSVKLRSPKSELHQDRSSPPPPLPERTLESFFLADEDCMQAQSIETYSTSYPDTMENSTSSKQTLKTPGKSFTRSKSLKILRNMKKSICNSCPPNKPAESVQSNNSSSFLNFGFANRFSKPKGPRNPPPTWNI
PLK1 inh – blocks human PLK1 kinase activity; 97,000 compounds, 0.53% hits; recombinant PLK1 kinase, TR-FRET peptide phosphorylation; AID 619; P53350; inhibition, % at 10 µM;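 active = inhibition of 50% or more in the single-concentration screen; inactive = inhibition below 50%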;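 also: 0% = DMSO max control and 100% = H-89 dihydrochloride min control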
LYP act – LYP (human) phosphatase activation. activation, % at 2 µM. AID 697. recombinant LYP, DiFMUP fluorescence; 0 = plate median, 100 = signal doubled. 96,000 compounds, 0.11% hits. Q9Y2R2;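 active = activation at 2 µM above a set limit, the mean plus 5 SD, cut at about 37% in these data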
EphB4 antag – EphB4-ephrin-B2 interaction antagonism. 97,000 compounds, 0.15% hits. AID 720. inhibition, % at 7 µM. P54760. EphB4 LBD / TNYL-RAW-Alexa532 peptide, fluorescence polarization;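 active = inhibition above the screen-wide mean inhibition plus 3 SD, cut at about 15% in these data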;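 also: 0% = DMSO wells and 100% = excess unlabeled TNYL-RAW peptide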
HIV Rev-RRE inh – inhibitors of HIV-1 Rev-RRE RNA interaction | P05866 | Rev peptide-RRE RNA binding, FRET | inhibition, % at 8 µM | 97,000 compounds, 0.79% hits | AID 704;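 active = inhibition above the screen-wide mean plus 3 SD, cut at about 35% in these data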;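 also: 0% = median DMSO wells and 100% = median Neomycin B control wells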
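System: Cy5-labelled duplex RRE RNA binding fluorescein-labelled HIV Rev peptide; Signal: fluorescein-to-Cy5 FRET, 480 nm excitation; Also added: labelled Rev peptide; Compound: one concentration, 8 µM nominal; Buffer or medium: HEPES pH 7.5 salt buffer with EDTA; Read-out: % inhibition of FRET ratio versus controls; Schedule: 5 min preincubation and 15 min binding, 25 °C.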
Plk1 PBD FP – inhibitors of human Plk1 polo box domain binding; P53350; Plk1 PBD phosphopeptide binding, fluorescence polarization; inhibition, %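 (tested at about 20 µM)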; 97,000 compounds, 0.13% hits; AID 693; in the data active = inhibition above about 34%, passing the limit was not always enough
Active calls of the source: *; x = no result given; [ ] = dose if it differs, or a comment.

SMILES	LYP inh 2	PLK1 inh	LYP act	EphB4 antag	HIV Rev-RRE inh	Plk1 PBD FP
COC(=O)c1ccc(COc2ccc3c(C)c(C)c(=O)oc3c2C)o1	-16	-12	15	22*	7	-7
COc1ccc(-n2c(SC)nnc2-c2c[nH]c3ccccc23)cc1	x	55*	x	2	6	-30
CCc1nnc(NC(=O)C2c3ccccc3Oc3ccccc32)s1	2	-12	-3	1	3	-7
CCCN1C(=O)c2cc(C(=O)NC3CCCCCC3)ccc2C1O (stereo not drawn)	5	5	-7	-7	-1	-10
Cc1cc(C)c(S(=O)(=O)NCc2cn3c(C)csc3n2)cc1C	-7	-19	7	19*	10	-1
O=C1CC(=C2c3ccccc3-c3ccccc32)C(=O)N1CCN1CCN(c2cccc(Cl)c2)CC1	25*	-10	-24	-3	9	-10
COC(=O)Oc1ccc(/C=N/NC(=O)CN(c2ccccc2Cl)S(C)(=O)=O)cc1OC	5	-5	-5	-8	5	21
CC(=O)NCCNC(=O)CCNC(=O)c1ccc(Cl)cc1	-6	-16	6	0	4	-4
Cc1ccc2oc3nc(C)c(C(=O)Nc4cccc(C(F)(F)F)c4)cc3c(=O)c2c1	31*	-62	-28	1	18	-37
CS(=O)(=O)NCc1nnc(SCC(=O)NC2CCCCC2)n1-c1ccc(F)cc1	-4	-5	3	7	4	-10
Nc1c(C(=O)C2CC2)sc2nc(-c3cccs3)cc(C(F)(F)F)c12	-5	-30	8	-3	107*[fluorescence artefact?]	-10
COc1ccc(C2C=C(c3cccs3)Nc3nc(CCCO)nn32)cc1 (stereo not drawn)	-6	-5	4	0	129*[fluorescence artefact?]	0
COc1ccc(CCNC(=O)C(=O)NCc2ccc(C)cc2)cc1OC	5	-13	-2	2	2	-28
CC(NC(=O)Nc1nnc(C(F)(F)F)s1)(C(F)(F)F)C(F)(F)F	3	9	-3	-3	8	4
N#CC1=C(N)SC(N)=C(C#N)C1c1ccc(C(F)(F)F)cc1	9	-11	-3	-3	42*	5
Cc1ccc(CSc2nnc(-c3ccncc3)n2CC2CCCO2)cc1 (stereo not drawn)	0	-17	3	2	3	-25
Nc1nc2ccccc2n1CCOc1ccccc1Cl	-2	19	0	-5	6	3
CCCCn1c(NC(=O)c2ccccc2)c(C#N)c2nc3ccccc3nc21	16	3	-18	4	50*	1
C=CCn1c(NCCO)nc2c1c(=O)n(C)c(=O)n2C	-6	-18	3	-5	56*	-3
CCN1CCN(CCNC(=O)C2CCCN(Cc3nc(-c4cccc(Cl)c4)oc3C)C2)CC1 (stereo not drawn)	x	57*	x	1	0	-3
CCOC(=O)Cc1csc(NC(=O)c2sc3nc4c(C)cc(C)cc4cc3c2N)n1	7	-19	-2	-2	107*[fluorescence artefact?]	-48
Cc1cc(C(F)(F)F)nc(NCc2cccnc2)n1	-21	2	15	5	2	30
COc1cc(OC)c(C2N(c3ccccn3)C(=O)C3CCCN32)cc1OC (stereo not drawn)	3	-9	-5	-7	2	-4
CSc1nsc(/C=C/Nc2ccc(C)cc2)c1C#N	11	0	-8	-4	58*	-90
CCN(CC)c1ccc2cc(-c3nc4ccccc4[nH]3)c(=O)oc2c1	4	-311	-6	-4	135*[fluorescence artefact?]	-112
SMILES	LYP inh 2	PLK1 inh	LYP act	EphB4 antag	HIV Rev-RRE inh	Plk1 PBD FP
CC1=NOC(=O)/C1=C\c1ccc(-c2cccc(Cl)c2)o1	-10	-4	11	-9	4	-9
CC1(C)NC(=O)N(CCOCCOc2c(Cl)cc(Cl)cc2Cl)C1=O	-1	-12	5	-2	3	-5
O=C(c1cnc2n(c1=O)CCS2)N1CCN(c2ccc([N+](=O)[O-])cc2)CC1	6	-9	-9	-4	-2	-20
Cc1cc(C)n(Cc2ccc(Cl)c(Cl)c2)c(=O)c1S(=O)(=O)c1ccccc1	9	-1	-5	-2	9	-23
Cc1cc(C)n2nc3nc4c(cc3c2n1)CCCC4	-4	-8	3	3	76*	18
Cc1cc([N+](=O)[O-])nn1CC(=O)NNC(=S)Nc1ccc([N+](=O)[O-])cc1	35*	-8	-33	-7	-2	21
CC(C)NC(=O)c1sc2nc(-c3cccs3)cc(-c3cccs3)c2c1N	20	-2	-18	4	11	-2
Cc1c(Cl)c([N+](=O)[O-])nn1Cc1ccc(C(=O)N/N=C\c2cccc(Br)c2)o1	11	-8	-9	4	9	-12
CC1C2=C(CCCC2=O)N(c2cccc3ccccc23)C2=C1C(=O)CCC2	-15	-9	12	-3	9	2
N#CC1=C(N)C(C#N)(C#N)C(c2ccncc2)C2CN(C(=O)OCc3ccccc3)CC=C12 (stereo not drawn)	1	25	-1	1	9	-28
O=C1NC(=S)N/C1=C/c1cccc([N+](=O)[O-])c1O	-11	-12	8	2	69*	-54
COCCCN1C(=O)C(O)=C(C(=O)c2ccco2)C1c1ccc(Br)cc1 (stereo not drawn)	17	-12	-16	6	4	-1
Cc1ccc(CNC(=O)c2ccccc2N)cc1	60*	-5	-59	-3	2	22
c1ccc(CC2CCN(c3nc4ccccc4n4nnnc34)CC2)cc1	-9	-6	10	-4	5	-6
Cc1ccc(-c2nc(CS(=O)CC(=O)NCCN3CCOCC3)c(C)o2)cc1 (stereo not drawn)	x	59*	x	-1	0	-16
Cc1cc(C(=O)CSc2nnc(N)s2)c(C)n1CCc1ccc(Cl)cc1	7	-10	-10	0	3	-14
O=c1[nH]ncc2c3ccccc3n(Cc3ccc(F)cc3)c12	-5	52*	5	5	8	1
O=C(Nc1cccnc1)C1COc2ccccc2O1 (stereo not drawn)	0	-5	2	16*	12	-8
COc1ccc(N/N=C(/Oc2ccc([N+](=O)[O-])cc2)C(C)=O)cc1	5	-13	-6	3	5	2
S=C(Nc1ccc(N2CCOCC2)cc1)Nc1ccc2nc(-c3ccco3)c(-c3ccco3)nc2c1	10	0	-8	2	104*[fluorescence artefact?]	-46
O=C(c1cc2ccccn2n1)N1CCCC1	-5	-11	2	-6	7	16

Screening data as filed in PubChem BioAssay.
